Assays:
Canis familiaris [1] = assay: Diuretic activity in mongrel dog anesthetized with sodium pentobarbital assessed as urine volume at 10 mg/kg, iv measured after 15 to 45 mins post dose (reference value: 1 to 5 ml/min); type: functional, Canis lupus familiaris
Method in brief: (§1)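 Dogs given compound iv as the Na salt in water; clearance procedure per ref 1. Baseline is the mean of two 15-min clearance periods before dosing. Response is the mean of two consecutive 15-min periods of maximal Na+ excretion, usually 15–45 min after dosing. Values are from single representative experiments in a series of three or four dogs.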

Canis familiaris [2] = assay: Diuretic activity in mongrel dog anesthetized with sodium pentobarbital assessed as urine Na+ level at 10 mg/kg, iv measured after 15 to 45 mins post dose (reference value: 3 to 44 uequiv/min); type: functional, Canis lupus familiaris; method in brief: as §1
Canis familiaris [3] = assay: Diuretic activity in mongrel dog anesthetized with sodium pentobarbital assessed as urine Cl- level at 10 mg/kg, iv measured after 15 to 45 mins post dose (reference value: 0 to 30 uequiv/min); type: functional, Canis lupus familiaris; method in brief: as §1
Canis familiaris [4] = assay: Diuretic activity in mongrel dog anesthetized with sodium pentobarbital assessed as urine K+ level at 10 mg/kg, iv measured after 15 to 45 mins post dose (reference value: 10 to 44 uequiv/min); type: functional, Canis lupus familiaris; method in brief: as §1
Canis familiaris [5] = assay: Diuretic activity in mongrel dog anesthetized with sodium pentobarbital assessed as urine volume at 25 mg/kg, iv measured after 15 to 45 mins post dose (reference value: 1 to 5 ml/min); type: functional, Canis lupus familiaris; method in brief: as §1
Canis familiaris [6] = assay: Diuretic activity in mongrel dog anesthetized with sodium pentobarbital assessed as urine Na+ level at 25 mg/kg, iv measured after 15 to 45 mins post dose (reference value: 3 to 44 uequiv/min); type: functional, Canis lupus familiaris; method in brief: as §1
Canis familiaris [7] = assay: Diuretic activity in mongrel dog anesthetized with sodium pentobarbital assessed as urine Cl- level at 25 mg/kg, iv measured after 15 to 45 mins post dose (reference value: 0 to 30 uequiv/min); type: functional, Canis lupus familiaris; method in brief: as §1
Canis familiaris [8] = assay: Diuretic activity in mongrel dog anesthetized with sodium pentobarbital assessed as urine K+ level at 25 mg/kg, iv measured after 15 to 45 mins post dose (reference value: 10 to 44 uequiv/min); type: functional, Canis lupus familiaris; method in brief: as §1
Canis familiaris [9] = assay: Diuretic activity in mongrel dog […] assessed as urine K+ level per 6 hrs at 10 mg/kg, po as gelatin capsules (reference value: 1 equiv/6 hrs); type: functional, Canis lupus familiaris
Method in brief: (§2)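 Trained female mongrel dogs (8–10 kg) given 100 ml water the day before and fasted overnight. On test day they received 250 ml water orally, then 500 ml 1 h later. One hour after that, bladders were catheter-emptied and compound or placebo was given orally in gelatin capsules. Dogs were kept in metabolism cages, and spontaneous urine was pooled with catheter urine at 6 h. Volume and Na+, K+ and Cl− were measured; results are averages per dog group.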

Canis familiaris [10] = assay: Diuretic activity in mongrel dog […] assessed as urine Cl- level per 6 hrs at 10 mg/kg, po as gelatin capsules (reference value: 2 equiv/6 hrs); type: functional, Canis lupus familiaris; method in brief: as §2
Canis familiaris [11] = assay: Diuretic activity in mongrel dog […] assessed as urine Na+ level per 6 hrs at 10 mg/kg, po as gelatin capsules (reference value: 2 equiv/6 hrs); type: functional, Canis lupus familiaris; method in brief: as §2
Canis familiaris [12] = assay: Diuretic activity in mongrel dog anesthetized with sodium pentobarbital assessed as urine Na+ level at 5 mg/kg, iv measured after 15 to 45 mins post dose (reference value: 3 to 44 uequiv/min); type: functional, Canis lupus familiaris; method in brief: as §1
Canis familiaris [13] = assay: Diuretic activity in mongrel dog anesthetized with sodium pentobarbital assessed as urine Cl- level at 1 mg/kg, iv measured after 15 to 45 mins post dose (reference value: 0 to 30 uequiv/min); type: functional, Canis lupus familiaris; method in brief: as §1
Canis familiaris [14] = assay: Diuretic activity in mongrel dog anesthetized with sodium pentobarbital assessed as urine Na+ level at 1 mg/kg, iv measured after 15 to 45 mins post dose (reference value: 3 to 44 uequiv/min); type: functional, Canis lupus familiaris; method in brief: as §1
Canis familiaris [15] = assay: Diuretic activity in mongrel dog anesthetized with sodium pentobarbital assessed as urine volume at 5 mg/kg, iv measured after 15 to 45 mins post dose (reference value: 1 to 5 ml/min); type: functional, Canis lupus familiaris; method in brief: as §1
Canis familiaris [16] = assay: Diuretic activity in mongrel dog anesthetized with sodium pentobarbital assessed as urine Cl- level at 5 mg/kg, iv measured after 15 to 45 mins post dose (reference value: 0 to 30 uequiv/min); type: functional, Canis lupus familiaris; method in brief: as §1
Canis familiaris [17] = assay: Diuretic activity in mongrel dog anesthetized with sodium pentobarbital assessed as urine volume at 1 mg/kg, iv measured after 15 to 45 mins post dose (reference value: 1 to 5 ml/min); type: functional, Canis lupus familiaris; method in brief: as §1
Canis familiaris [18] = assay: Diuretic activity in mongrel dog anesthetized with sodium pentobarbital assessed as urine K+ level at 1 mg/kg, iv measured after 15 to 45 mins post dose (reference value: 10 to 44 uequiv/min); type: functional, Canis lupus familiaris; method in brief: as §1
Canis familiaris [19] = assay: Diuretic activity in mongrel dog anesthetized with sodium pentobarbital assessed as urine K+ level at 5 mg/kg, iv measured after 15 to 45 mins post dose (reference value: 10 to 44 uequiv/min); type: functional, Canis lupus familiaris; method in brief: as §1
Canis familiaris [20] = assay: Diuretic activity in mongrel dog […] assessed as urine K+ level per 6 hrs at 5 mg/kg, po as gelatin capsules (reference value: 1 equiv/6 hrs); type: functional, Canis lupus familiaris; method in brief: as §2
Canis familiaris [21] = assay: Diuretic activity in mongrel dog […] assessed as urine Cl- level per 6 hrs at 5 mg/kg, po as gelatin capsules (reference value: 2 equiv/6 hrs); type: functional, Canis lupus familiaris; method in brief: as §2
Canis familiaris [22] = assay: Diuretic activity in mongrel dog […] assessed as urine Na+ level per 6 hrs at 5 mg/kg, po as gelatin capsules (reference value: 2 equiv/6 hrs); type: functional, Canis lupus familiaris; method in brief: as §2
Canis familiaris [23] = assay: Diuretic activity in mongrel dog assessed as urine Cl- level per 6 hrs at 0.3 mg/kg, po as gelatin capsules (reference value: 2 equiv/6 hrs)
Canis familiaris [24] = assay: Diuretic activity in mongrel dog […] assessed as urine K+ level per 6 hrs at 0.3 mg/kg, po as gelatin capsules (reference value: 1 equiv/6 hrs); type: functional, Canis lupus familiaris; method in brief: as §2
Canis familiaris [25] = assay: Diuretic activity in mongrel dog […] assessed as urine Cl- level per 6 hrs at 1 mg/kg, po as gelatin capsules (reference value: 2 equiv/6 hrs); type: functional, Canis lupus familiaris; method in brief: as §2
Canis familiaris [26] = assay: Diuretic activity in mongrel dog […] assessed as urine Na+ level per 6 hrs at 1 mg/kg, po as gelatin capsules (reference value: 2 equiv/6 hrs); type: functional, Canis lupus familiaris; method in brief: as §2
Canis familiaris [27] = assay: Diuretic activity in mongrel dog […] assessed as urine Na+ level per 6 hrs at 0.3 mg/kg, po as gelatin capsules (reference value: 2 equiv/6 hrs); type: functional, Canis lupus familiaris; method in brief: as §2
Canis familiaris [28] = assay: Diuretic activity in mongrel dog […] assessed as urine K+ level per 6 hrs at 1 mg/kg, po as gelatin capsules (reference value: 1 equiv/6 hrs); type: functional, Canis lupus familiaris; method in brief: as §2

| Structure (SMILES) | Activity (Canis familiaris [1]) [mL/min] | Activity (Canis familiaris [2]) [uEq/min] | Activity (Canis familiaris [3]) [uEq/min] | Activity (Canis familiaris [4]) [uEq/min] | also measured |
| --- | --- | --- | --- | --- | --- |
| C=Cc1ccc(OCC(=O)O)c(Cl)c1Cl | 1 | 34 | 2 | 29 | – |
| N#CC(C#N)=Cc1ccc(OCC(=O)O)cc1 | 2 | 64 | 45 | 10 | – |
| N#CC(C#N)=Cc1ccc(OCC(=O)O)cc1Cl | 2 | 14 | 14 | 34 | – |
| N#CC(C#N)=Cc1ccc(OCC(=O)O)c(Cl)c1Cl | 5 | 736 | 665 | 100 | – |
| CC(=C(C#N)C#N)c1ccc(OCC(=O)O)c(Cl)c1Cl | 2 | 123 | 125 | 38 | – |
| N#C/C(=C\c1ccc(OCC(=O)O)c(Cl)c1Cl)C(N)=O | 4 | 180 | 88 | 35 | – |
| CCOC(=O)/C(C#N)=C/c1ccc(OCC(=O)O)cc1 | 2 | 25 | 25 | 29 | Activity (Canis familiaris [5]): 1 mL/min; Activity (Canis familiaris [6]): 79 uEq/min; Activity (Canis familiaris [7]): 16 uEq/min; Activity (Canis familiaris [8]): 43 uEq/min |
| N#C/C(=C\c1ccc(OCC(=O)O)c(Cl)c1Cl)C(=O)O | 1 | 38 | 29 | 32 | – |
| N#C/C(=C\c1ccc(OCC(=O)O)c(Cl)c1Cl)S(N)(=O)=O | – | – | – | – | Activity (Canis familiaris [9]): 4 equiv; Activity (Canis familiaris [10]): 6 equiv; Activity (Canis familiaris [11]): 6 equiv |
| NC(=O)C(=Cc1ccc(OCC(=O)O)c(Cl)c1Cl)C(N)=O | 3 | 195 | 145 | 86 | – |
| CCOC(=O)C(=Cc1ccc(OCC(=O)O)cc1)C(=O)OCC | – | – | – | – | Activity (Canis familiaris [5]): 1 mL/min; Activity (Canis familiaris [6]): 44 uEq/min; Activity (Canis familiaris [7]): 20 uEq/min; Activity (Canis familiaris [8]): 45 uEq/min |
| CCOC(=O)C(=Cc1ccc(OCC(=O)O)c(Cl)c1Cl)C(=O)OCC | – | – | – | – | Activity (Canis familiaris [12]): 313 uEq/min; Activity (Canis familiaris [13]): 198 uEq/min; Activity (Canis familiaris [14]): 200 uEq/min; Activity (Canis familiaris [15]): 4 mL/min; Activity (Canis familiaris [16]): 261 uEq/min; Activity (Canis familiaris [17]): 2 mL/min; Activity (Canis familiaris [18]): 54 uEq/min; Activity (Canis familiaris [19]): 113 uEq/min |
| CS(=O)(=O)C(=Cc1ccc(OCC(=O)O)c(Cl)c1Cl)S(C)(=O)=O | – | – | – | – | Activity (Canis familiaris [5]): 3 mL/min; Activity (Canis familiaris [6]): 31 uEq/min; Activity (Canis familiaris [7]): 34 uEq/min; Activity (Canis familiaris [8]): 48 uEq/min |
| CC(=O)/C(=C/c1ccc(OCC(=O)O)c(Cl)c1Cl)S(=O)(=O)c1ccccc1 | 3 | 183 | 166 | 58 | – |
| O=C(O)COc1ccc(/C=C(/C(=O)Oc2ccccc2)S(=O)(=O)Oc2ccccc2)c(Cl)c1Cl | – | – | – | – | Activity (Canis familiaris [9]): 2 equiv; Activity (Canis familiaris [10]): 6 equiv; Activity (Canis familiaris [11]): 6 equiv |
| O=C(O)COc1ccc(/C=C2\C(=O)C3CCN2CC3)c(Cl)c1Cl | 4 | 172 | 115 | 70 | – |
| N#C/C=C/c1ccc(OCC(=O)O)c(Cl)c1Cl | 6 | 448 | 484 | 59 | Activity (Canis familiaris [20]): 4 equiv; Activity (Canis familiaris [21]): 17 equiv; Activity (Canis familiaris [22]): 12 equiv |
| C=C(CC)C(=O)c1ccc(OCC(=O)O)c(Cl)c1Cl [ETHACRYNIC ACID] | – | – | – | – | Activity (Canis familiaris [23]): 10 equiv; Activity (Canis familiaris [24]): 2 equiv; Activity (Canis familiaris [25]): 26 equiv; Activity (Canis familiaris [26]): 21 equiv; Activity (Canis familiaris [27]): 8 equiv; Activity (Canis familiaris [28]): 5 equiv |

— ChEMBL document CHEMBL3272156, “(Vinylaryloxy)acetic acids. A new class of diuretic agents. 4. Various ((2-substituted and 2,2-disubstituted vinyl)aryloxy)acetic acids” (1976)
